In ChEMBL document CHEMBL1124378, “Synthesis and pharmacological evaluation of a series of 4-piperazinylpyrazolo[3,4-b]- and -[4,3-b][1,5]benzodiazepines as potential anxiolytics” (J Med Chem, 1989):

Columns and labels:
Mus musculus [1] = assay: Dose below which no catalepsy was observed at any time period (following p.o. dosing); assay type: functional
How it was run: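 CFW mice (21-23 g), three per group, dosed orally in water or 0.5% carboxymethylcellulose. Checked at 0.25, 2.5 and 5.0 h for holding one hind limb on a 2-cm rubber bung and staying on a vertical grid, judged against a control by a trained observer.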

Mus musculus [2] = assay: Compound administered perorally was evaluated for the hypothermia (rectal temperature) in mice; assay type: functional
How it was run: (§1)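 Groups of three CFW mice (21-23 g) received oral compound in water or 0.5% carboxymethylcellulose. Rectal temperature was taken at 0.25, 2.5 and 5.0 h. Mean change from the group's initial mean was summed over the three times. Hypothermia scored if the summed reduction was >4 °C.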

[3] = biological target: Muscarinic acetylcholine receptor; assay: Compound was evaluated for the inhibition of [3H]QNB binding to Muscarinic acetylcholine receptor from male Olac rat brain.
Rattus norvegicus [4] = assay: Rotarod response in rat to assess muscular incoordination (following p.o. dosing); assay type: functional
How it was run: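 Male Olac-Wistar rats (140-150 g), five per group, fed ad libitum, dosed orally. Tested 1 and 2 h later on a horizontal rod (2 rpm, 32 mm diameter), maximum 30 s. Mean time compared with vehicle controls by Mann-Whitney U test, significant at p < 0.05.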

Rattus norvegicus [5] = assay: Compound administered perorally was evaluated for the conditioned avoidance response in rats; assay type: functional
How it was run: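 Olac-Wistar rats (120-130 g) trained to cross a shuttle box on a 5-s buzzer, with mild shock if no response within 1 s after it ends. Only high-responders used. Groups of five were dosed orally in water or 0.5% carboxymethylcellulose 1 h 50 min before testing. After 10-min habituation they were tested 20 min. Blockade = shocks as % of stimuli presented.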

[6] = biological target: D(2) dopamine receptor (Bos taurus) (UniProt P20288); assay: Inhibition of [3H]spiperone binding to Dopamine receptor D2 from calf caudate
Mus musculus [7] = assay: Compound administered perorally was evaluated for the hypothermia (rectal temperature ) in mice; assay type: functional; how it was run: as §1
[8] = biological target: Muscarinic acetylcholine receptor; assay: Inhibition of [3H]QNB binding to muscarinic cholinergic receptor from male Olac rat brain.
[9] = biological target: D(2) dopamine receptor (Bos taurus) (UniProt P20288); assay: Inhibition of [3H]spiperone binding to dopamine receptor D2 from calf caudate
Rattus norvegicus [10] = species: Rattus norvegicus; assay: compound behavior in rat; assay type: functional; set-up: unit not given here
How it was run: (§2)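 Olac-Wistar rats (180-190 g), eight per group, dosed orally, front paws placed on a 1.5-cm rod 7 cm above the table. Tested at 0.5, 1, 1.5, 2, 3, 4 and 5 h, up to 20 min hold. Each animal's maximum score (0-5 by time held) was summed, giving a group maximum of 40.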

Rattus norvegicus [11] = species: Rattus norvegicus; assay: Compound behavior in rat; assay type: functional; set-up: unit not given here; how it was run: as §2

IC50 [3] [µM]	IC50 [6] [µM]	IC50 [8] [µM]	IC50 [9] [µM]	Compound	EDmin (Mus musculus [1]) [mg/kg]	EDmin (Mus musculus [2]) [mg/kg]	ED (Rattus norvegicus [4]) [mg/kg]	ED (Rattus norvegicus [5]) [mg/kg]	EDmin (Mus musculus [7]) [mg/kg]	Activity (Rattus norvegicus [10])	Activity (Rattus norvegicus [11])
> 1	> 10			CN1CCN(C2=Nc3cc(C(=O)c4ccccc4)ccc3Nc3nn(C)cc32)CC1	>400	>400	>50	>50			
> 1	3.8			CCn1cc2c(n1)Nc1cc(Cl)c(Cl)cc1N=C2N1CCN(C)CC1	200	50	20	>20			
> 10	> 10			Cn1cc2c(n1)Nc1ccc(F)cc1N=C2N1CCCCC1	>400	400	>50	50			
> 100	5.1			Cn1cc2c(n1)Nc1ccc(F)cc1N=C2N1CCN(CCO)CC1	>200	>200	>50	>50			
> 100	> 10			Cc1nn(C)c2c1Nc1ccc(F)cc1N=C2N1CCN(C)CC1	>200	>200	>50	>50			
> 10	5.2			Cn1cc2c(n1)Nc1ccc(F)cc1N=C2N1CCNCC1	>400		>50	>50	200		
> 10	1.6			CN1CCN(C2=Nc3cc(C(F)(F)F)ccc3Nc3nn(C)cc32)CC1	200	50	>30	25			
> 100	> 10			CN1CCN(C2=Nc3ccc(Cl)cc3Nc3nn(C)cc32)CC1	>400	100	>50	>50			
> 100	> 10			CN1CCN(C2=Nc3cc(S(C)(=O)=O)ccc3Nc3nn(C)cc32)CC1	>200	>200	>50				
> 1	> 10			CN1CCN(C2=Nc3cc(Cl)c(Cl)cc3Nc3nn(C)cc32)CC1	50		>50	>20	25		
		> 100	2.1	CN1CCN(C2=Nc3cc(F)ccc3Nc3nn(C)c(-c4ccccc4)c32)CC1	>400	200	>50	>50			
	> 10			Cc1c2c(nn1C)C(N1CCN(C)CC1)=Nc1cc(F)ccc1N2							
		> 1	> 10	Cn1cc2c(n1)Nc1ccc(F)cc1N=C2N1CC[N+](C)([O-])CC1	100	50	>50	>50			
		> 100	0.4	CN1CCN(C2=Nc3cc(F)ccc3Nc3nn(Cc4ccccc4)cc32)CC1	>400	100	>50	50			
> 10	2.5			CCCCCCCCCCn1cc2c(n1)Nc1ccc(Cl)cc1N=C2N1CCN(C)CC1	>400		>50	>50	>400		
		> 1	0.34	CCn1cc2c(n1)Nc1ccc(Cl)cc1N=C2N1CCN(C)CC1	>400	6.25	20	>15			
> 100	> 10			CCOC(=O)N1CCN(C2=Nc3cc(F)ccc3Nc3nn(C)cc32)CC1	>200	>200	>50	>50			
		18	0.7	CCCCCCn1cc2c(n1)Nc1ccc(F)cc1N=C2N1CCN(C)CC1.Cl	>400	100	>50	>50		>50	

IC50 [3] [µM]	IC50 [6] [µM]	IC50 [8] [µM]	IC50 [9] [µM]	Compound	EDmin (Mus musculus [1]) [mg/kg]	EDmin (Mus musculus [2]) [mg/kg]	ED (Rattus norvegicus [4]) [mg/kg]	ED (Rattus norvegicus [5]) [mg/kg]	EDmin (Mus musculus [7]) [mg/kg]	Activity (Rattus norvegicus [10])	Activity (Rattus norvegicus [11])
		> 10	3.3	CC(C)Cn1cc2c(n1)Nc1ccc(Cl)cc1N=C2N1CCN(C)CC1	200	50	>50	>50			
> 100	> 10			Cn1cc2c(n1)Nc1ccc(Cl)cc1N=C2N	>25	25	>50	>25			
6.1	> 10			CN(C)CCNC1=Nc2cc(F)ccc2Nc2nn(C)cc21	>400	>400	>50	>50			
	2.6	> 10		CN1CCN(C2=Nc3cc(F)ccc3Nc3nn(-c4ccccc4)cc32)CC1	>200	>200	>50	50			
> 100	0.86			CN1CCN(C2=Nc3c(Cl)cccc3Nc3nn(C)cc32)CC1	>400	25	>50	>50			
> 100	2.7			Cn1cc2c(n1)Nc1ccc(F)cc1N=C2N1CCN(Cc2ccccc2)CC1	>200	50	50	>50			
> 100	4.7			CN1CCN(C2=Nc3cccc(Cl)c3Nc3nn(C)cc32)CC1	184	184	>50	>50			
		14	3.3	CCn1cc2c(n1)Nc1ccc(F)cc1N=C2N1CCN(C)CC1	>400	6	>40	50		50	
		3.2	97	Cc1c2c(nn1C)Nc1ccc(F)cc1N=C2N1CCN(C)CC1	200	25	>50	>50		50	
		43	2.6	CN1CCN(C2=Nc3ccc(F)cc3Nc3nn(C)cc32)CC1	100	1.6	>40	>20		>50	
	> 1			CN1CCN(C2=Nc3cc(I)ccc3Nc3nn(C)cc32)CC1	50	50	25	>20			
		> 10	0.14	CN1CCN(C2=Nc3cc(Cl)ccc3Nc3nn(C4CCCC4)cc32)CC1	>400	50	>50	50			
> 100	> 100			Cn1cc2c(n1)Nc1ccc(F)cc1N=C2N1CCOCC1	>400	200	>50	>50			
> 100	5.6			Cc1ccc2c(c1)Nc1nn(C)cc1C(N1CCN(C)CC1)=N2	>400	200	>50	>50			>50
		21	0.76	CN1CCN(C2=Nc3cc(F)c(F)cc3Nc3nn(C)cc32)CC1	>200	25	>50	50			
> 10	0.9			Cn1cc2c(n1)Nc1ccc(F)cc1N=C2N1CCN(CC2CC2)CC1	100	50	30	>15			
				Cc1cc2c(s1)Nc1ccc(F)cc1N=C2N1CCN(C)CC1 [FLUMEZAPINE]	6.25	1.6	10	5		20	
